Data set [1] deals with T1, Xaa-Pro aminopeptidase 1 (Homo sapiens, UniProt Q9NQW7). In words: Inhibition of 6-His tagged XPNPEP1 (unknown origin) expressed in Escherichia coli Rosetta DE3 cells using H-Lys(abz)-Pro-Pro-pNA as substrate incubated for 60 mins by fluorescence based analysis. In a few lines: (§1)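 His6-tagged XPNPEP1 was expressed in E. coli Rosetta DE3 (IPTG, 16 h, 37 °C) and purified on TALON resin. Enzyme at 3.5 nM was exposed to compound, then H-Lys(abz)-Pro-Pro-pNA was added at 100 μM final. Fluorescence (Ex/Em 320/410) was followed for 60 min. Single-point inhibition used 20 μM; IC50 as mean ± SEM of three biological replicates.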

Data set [2] deals with MV4-11. Briefly: Cytotoxicity against human MV4-11 cells assessed as reduction in cell viability incubated for 24 hrs by celltiter-glo assay. Format: functional, cell-based. The note with it: MV4-11, 24 h. In a few lines:
(§2)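 MV4;11 cells (WT or CASP1−/−), grown in RPMI 1640 with 10% FBS at 37 °C, 5% CO2, plated 2000 cells/well, dosed by pintool across 100 μM to 15.2 nM in three-fold steps for 24 h. Viability by CellTiter-Glo luminescence after 2 min shaking and 10 min at 25 °C. IC50 as mean ± SEM of three biological replicates.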

The target in data set [3] is T2, Xaa-Pro dipeptidase (Homo sapiens, UniProt P12955).
T2 sequence (P12955 whole entry): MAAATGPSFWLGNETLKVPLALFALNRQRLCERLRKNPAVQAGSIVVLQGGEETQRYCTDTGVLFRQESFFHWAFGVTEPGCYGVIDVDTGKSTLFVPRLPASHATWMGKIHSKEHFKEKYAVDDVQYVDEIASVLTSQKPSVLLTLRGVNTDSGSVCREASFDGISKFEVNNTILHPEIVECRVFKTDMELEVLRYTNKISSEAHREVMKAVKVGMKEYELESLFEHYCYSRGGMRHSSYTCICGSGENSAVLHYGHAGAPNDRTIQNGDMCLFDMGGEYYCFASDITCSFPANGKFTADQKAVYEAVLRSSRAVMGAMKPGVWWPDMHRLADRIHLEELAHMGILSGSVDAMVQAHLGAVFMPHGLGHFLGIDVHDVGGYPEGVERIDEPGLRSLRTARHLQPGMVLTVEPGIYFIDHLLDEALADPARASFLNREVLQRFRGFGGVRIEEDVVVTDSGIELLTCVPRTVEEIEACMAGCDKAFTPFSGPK
In words: (§3) Inhibition of recombinant human PEPD using Ala-Pro as substrate assessed as alanine release by measuring increase in fluorescense signal by fluorescence based analysis.

A short description of data set [4]: Stability of the compound in human MV4-11 cells assessed as esterase-mediated hydrolysis measured after 8 hrs by LC-MS analysis. Format: ADME, cell-based. Particulars: mv4-11, 8 h.
Data set [5] is described as follows: Stability of the compound in human MV4-11 cells assessed as esterase-mediated hydrolysis by LC-MS analysis. Format: ADME, cell-based. In short, it runs like this: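 Compound was incubated in conditioned medium from MV4;11 cells for 24 h at 37 °C, and LC/MS then measured intact ester remaining and the de-esterified free acid. n = 3, mean ± SEM.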
Data set [6] has as its target T3, Xaa-Pro dipeptidase (Homo sapiens) (UniProt P12955).
T3 sequence (whole entry): T2 sequence (P12955 whole entry)
The data set is described as §3.

In data set [7] the test system is OCI-AML2. In words: Induction of cell death in human OCI-AML2 cells assessed as increase in PI uptake at 6.25 uM incubated for 6 hrs by PI staining based fluorescence analysis. In kind it is functional. In a few lines: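 PI flux assay. 2 × 10^4 MV4;11 (WT, CARD8−/− or CASP1−/−) or OCI-AML2 cells in RPMI were given compound at 6.25 μM plus PI at 10 μM final. Fluorescence (Ex/Em 535/617 nm) was read every 5 min at 37 °C for 6 h, baseline-corrected to DMSO and normalized to the maximum response. n = 3.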

For data set [8], the system named is MV4-11. Briefly: Cytotoxicity against human MV4-11 cells assessed as reduction in cell viability at 1 uM incubated for 24 hrs by celltiter-glo assay relative to control. Format: functional. In short, it runs like this: (§4)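 Single-dose viability screen. MV4;11 or OCI-AML2 cells at 2000 cells/well were exposed to 1 μM compound for 24 h. Viability was read by CellTiter-Glo luminescence and expressed as percent inhibition. Values are means of three biological replicates.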
(In general: Cellular ATP, detected with luciferase, serves as a proxy for viable cell number.)

In data set [9] the target is T3, Xaa-Pro dipeptidase (Homo sapiens). In words: Inhibition of recombinant human PEPD using Ala-Pro as substrate assessed as alanine release by measuring increase in fluorescense signal at 1 uM by fluorescence based analysis relative to control. In a few lines: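 Recombinant human PEPD at 50 nM was incubated with Ala-Pro at 40 μM final and compound. Released alanine was detected by coupled alanine transaminase/pyruvate oxidase conversion to H2O2 and resorufin fluorescence (Ex/Em 535/587 nm) at 25 °C.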

The subject of data set [10] is OCI-AML2. In words: Cytotoxicity against human OCI-AML2 cells assessed as reduction in cell viability at 1 uM incubated for 24 hrs by celltiter-glo assay relative to control. Format: functional. In a few lines:
as §4

For data set [11], the target named is T1, Xaa-Pro aminopeptidase 1. In words: Inhibition of 6-His tagged XPNPEP1 (unknown origin) expressed in Escherichia coli Rosetta DE3 cells using H-Lys(abz)-Pro-Pro-pNA as substrate at 20 uM incubated for 60 mins by fluorescence based analysis relative to control. In short, it runs like this: as §1
For data set [12], the system named is MV4-11. Briefly: Cytotoxicity against CASP1 knockout human MV4-11 cells assessed as reduction in cell viability incubated for 24 hrs by celltiter-glo assay. Format: functional, cell-based. Particulars: MV4-11, 24 h. In a few lines: as §2
Data set [13] concerns MV4-11. In words: Cytotoxicity against CASP1 knockout human MV4-11 cells assessed as reduction in cell viability at 0.015 to 100 uM incubated for 24 hrs by celltiter-glo assay. Format: functional. Particulars: dose 0.015-100 µM. In short, it runs like this:
as §2

For data set [14], the system named is MV4-11. Briefly: Cytotoxicity against human MV4-11 cells assessed as reduction in cell viability at 0.015 to 100 uM incubated for 24 hrs by celltiter-glo assay. Particulars: dose 0.015-100 µM. Format: functional. In short, it runs like this:
as §2

The nature of data set [15]: Stability in human MV4-11 cells assessed as retention time of parent compound incubated for 24 hrs by LC/MS analysis. Format: ADME, cell-based. The note with it: mv4-11, 24 h. In short, it runs like this:
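Compound was held in MV4;11 conditioned medium for 24 h at 37 °C, then LC/MS was run, recording the retention times of the parent ester and its free acid.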

Data set [16] has as its system N/TERT-1. Briefly: Cytotoxicity against immortalized human N/TERT-1 Keratinocytes expressing human NLRP1 assessed as cell death at 10 uM incubated for 24 hrs by celltiter-glo assay. In kind it is functional, cell-based. In short, it runs like this:
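N/TERT-1 keratinocytes grown in keratinocyte serum-free medium with penicillin/streptomycin, bovine pituitary extract (25 μg/mL) and EGF (0.2 ng/mL), 37 °C, 5% CO2. Compound added by pintool to 2000 cells/well, 24 h exposure. Viability read by CellTiter-Glo luminescence after 2 min shaking and 10 min at 25 °C. Mean ± SEM of three biological replicates.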

Data set [17] concerns HEK-293T. In words: Induction of pyroptosis in human HEK293T cells expressing CASP1 and GSDMD cotransfected with dTAG-CARD8ZUC and CARD8 FIIND S297A assessed as destabilization of DPP9-CARD8 ternary complex by measuring GSDMD clevage at 10 uM incubated for 6 hrs in presence of dTAG13 by immunoblot analysis. In kind it is functional, cell-based. In short, it runs like this:
(§5)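 HEK293T cells stably expressing CASP1 and GSDMD, 1.5 × 10^5 cells/well. 24 h later treated with dTAG-13 (500 nM) plus compound, DMSO as vehicle, for 6 h. Read-outs were supernatant LDH against a lysis control and GSDMD immunoblot.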
In general terms: In western blotting, separated proteins are transferred to a membrane and probed.

Data set [18] relates to RAW264.7. In words: Induction of pyroptosis in mouse RAW264.7 cells expressing NLRP1B allele 1 assessed as GSDMD clevage at 10 uM incubated for 24 hrs by immunoblot analysis. In kind it is functional, cell-based. In a few lines: (§6)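 RAW264.7 cells in DMEM with L-glutamine and 10% FBS, 5 × 10^5 cells/well, treated 24 h. LDH in supernatant measured relative to a 9% Triton X-100 lysis control. GSDMD cleavage by immunoblot of PBS-sonicated lysates with protein normalized. Mean ± SEM of three biological replicates.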

Data set [19] has as its system HEK-293T. In words: Induction of pyroptosis in human HEK293T cells expressing CASP1 and GSDMD cotransfected with dTAG-CARD8ZUC and CARD8 FIIND S297A assessed as destabilization of DPP9-CARD8 ternary complex by measuring LDH release at 10 uM incubated for 6 hrs in presence of dTAG13. Format: functional, cell-based. In a few lines: as §5
Data set [20] has as its system THP-1. Briefly: Induction of pyroptosis in CARD8 knockout human THP-1 cells harboring dox-inducible […] E274R mutant assessed as GSDMD cleavage at 10 uM pretreated with doxycycline for 16 hrs followed by compound addition and measured after 6 hrs by immunoblot analysis. In kind it is functional, cell-based. In a few lines: (§7)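 CARD8−/− THP-1 cells stably carrying DOX-inducible CARD8 E274R, grown in RPMI 1640 with 10% FBS, 5 × 10^5 cells/well. DOX (100 ng/mL) for 16 h or no DOX, then compound for 6 h. Supernatant LDH measured relative to a Triton X-100 lysis control. GSDMD cleavage by SDS-PAGE immunoblot of protein-normalized lysates.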

Data set [21] has as its system BMDM. Briefly: Induction of pyroptosis in C57BL/6J mouse BMDM cells expressing NLRP1A and NLRP1B allele 2 assessed as LDH release at 10 uM incubated for 24 hrs. Format: functional, cell-based. In a few lines:
(§8)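 Bone marrow from femurs and tibias of 7–12-week-old C57BL/6J mice, red cells lysed. Cells differentiated 6 days at 37 °C in DMEM with 10% FBS and 15–20% L-cell medium, then replated. Exposure 24 h. LDH in supernatant measured relative to a 9% Triton X-100 lysis control. For GSDMD cleavage, cells sonicated in PBS, protein normalized, SDS-PAGE immunoblot.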
For orientation: Release of lactate dehydrogenase indicates damage to the cell membrane.

Data set [22] has as its system BMDM. In words: Induction of pyroptosis in C57BL/6J mouse BMDM cells expressing NLRP1A and NLRP1B allele 2 assessed as GSDMD clevage at 10 uM incubated for 24 hrs by immunoblot analysis. In kind it is functional, cell-based. In short, it runs like this:
as §8

The subject of data set [23] is RAW264.7. In words: Induction of pyroptosis in mouse RAW264.7 cells expressing NLRP1B allele 1 assessed as LDH release at 10 uM incubated for 24 hrs. Format: functional, cell-based. In short, it runs like this:
as §6

Data set [24] relates to THP-1. In words: Induction of pyroptosis in CARD8 knockout human THP-1 cells harboring dox-inducible […] E274R mutant assessed as cell death by measuring LDH release at 10 uM pretreated with doxycycline for 16 hrs followed by compound addition and measured after 6 hrs. Format: functional, cell-based. In a few lines:
as §7

Active and inactive are the calls of the source. The rule behind the calls is not given here.

T1 sequence (Q9NQW7 whole entry): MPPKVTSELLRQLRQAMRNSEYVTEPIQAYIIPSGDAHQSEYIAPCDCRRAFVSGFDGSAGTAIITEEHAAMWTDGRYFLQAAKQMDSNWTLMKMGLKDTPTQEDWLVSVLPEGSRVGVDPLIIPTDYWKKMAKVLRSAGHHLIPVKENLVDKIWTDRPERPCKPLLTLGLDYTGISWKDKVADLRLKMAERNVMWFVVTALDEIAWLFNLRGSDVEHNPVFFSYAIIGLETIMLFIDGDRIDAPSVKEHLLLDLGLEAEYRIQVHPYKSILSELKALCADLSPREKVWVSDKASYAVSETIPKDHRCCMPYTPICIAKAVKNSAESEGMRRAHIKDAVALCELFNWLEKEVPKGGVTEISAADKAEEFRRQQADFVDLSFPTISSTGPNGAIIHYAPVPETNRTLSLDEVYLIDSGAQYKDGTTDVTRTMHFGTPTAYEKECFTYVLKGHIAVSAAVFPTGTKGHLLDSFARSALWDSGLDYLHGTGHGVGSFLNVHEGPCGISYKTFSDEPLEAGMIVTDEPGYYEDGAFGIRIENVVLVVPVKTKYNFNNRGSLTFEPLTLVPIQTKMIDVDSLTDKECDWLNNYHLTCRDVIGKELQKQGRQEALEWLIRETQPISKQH

One may read the IC50 as the concentration needed to halve the response being measured. With `CC(C)C[C@H](NC(=O)[C@@H]1CCCN1C(=O)[C@@H](O)[C@H](N)CC(C)C)C(=O)NCCc1ccc2cc[nH]c2c1`, the results for the half-inhibitory concentration (IC50) in data set [1], in data set [2] and in data set [3] were 2000 nM, 1300 nM and 10000 nM, respectively.

In general, inhibition refers to the relative decrease from the control value, in per cent. As for `CC(C)C[C@@H](N)[C@H](O)C(=O)N1CCC[C@H]1C(=O)OC(C)(C)C`, the Stability result in [4] is “Unstable”; in data set [5] it was “Stable”. In addition, the inhibition result in data set [1] and in data set [6] was “Active” each time.

`COC(=O)[C@@H](NC(=O)[C@@H]1CCCN1C(=O)[C@@H](O)[C@H](N)CC(C)C)C(C)C`: in data set [7], the result was Active. Further, the Activity in [8] is 59%; in data set [10], 32%. The inhibition in [9] amounted to 42%; in data set [11], 65%. In addition, the IC50 was 450 nM in data set [2] and above 20000 nM in data set [12].

`COC(=O)[C@H](CC(C)C)NC(=O)[C@@H](O)[C@H](N)Cc1ccccc1` [BESTATIN METHYL ESTER]: the Activity in data set [13] and in [14] was 11% each time. Further, the values for the 50% inhibitory concentration (IC50) in data set [1], in data set [2] and in [3] were 298000 nM, 3900 nM and above 100000 nM, respectively.

Regarding `CC(C)C[C@H](NC(=O)[C@@H]1CCCN1C(=O)[C@@H](O)[C@H](N)CC(C)C)C(=O)O`, the Retention_time in data set [15] stood at 2.6 min. Besides, the inhibition entry in [1] and in data set [6] was “Active” each time.

On to `CC(C)[C@H](N)C(=O)N1CCC[C@H]1B(O)O`, for which the result in data set [16], in data set [17], in data set [18], in [19], in [21] and in data set [22] was Active. Also, the result in data set [23] was Active. Also, the result in data set [20] and in [24] was inactive.

In the case of `CC(C)C[C@@H](N)[C@H](O)C(=O)N1CCC[C@H]1C(=O)OC1CCCC1`, in data set [5], the Stability entry is listed as “Stable”. Further, the inhibition result in data set [1] and in data set [6] was “Active” in each case.

On to `CC(C)C[C@H](NC(=O)[C@@H]1CCCN1C(=O)[C@@H](O)[C@H](N)CC(C)C)C(=O)NCCc1ccccc1`, for which, in [15], the Retention_time is recorded as 3.24 min. In [2], the 50% inhibitory concentration (IC50) is 840 nM.
